Square brackets hold non-standard residues; d marks the D form. Peptide text beside a SMILES is read from it. pY = N[C@@H](Cc1ccc(OP(=O)(O)O)cc1)C(=O)O
Tests used:
[1] = biological target: T1, SHP2 C-SH2 (SHP2 106–220) (Homo sapiens, UniProt Q06124); assay: Isothermal titration calorimetry, peptide titrated onto C-SH2; type: binding
T1 sequence (Q06124 106-220): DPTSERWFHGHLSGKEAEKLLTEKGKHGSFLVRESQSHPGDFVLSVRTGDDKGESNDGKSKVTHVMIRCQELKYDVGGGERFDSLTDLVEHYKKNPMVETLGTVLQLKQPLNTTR

[2] = biological target: T2, SHP2 N-SH2 (Homo sapiens, UniProt Q06124); assay: NMR 1H,15N-HSQC titration of N-SH2; type: binding; conditions: 1H,15N-HSQC with increasing peptide; protein 200 μM, 298 K
T2 sequence (Q06124 1-105): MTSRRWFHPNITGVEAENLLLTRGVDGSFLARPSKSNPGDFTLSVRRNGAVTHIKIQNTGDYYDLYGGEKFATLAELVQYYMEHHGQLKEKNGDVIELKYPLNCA

[3] = test system: SHP2 C-SH2; assay: NMR 1H,15N-HSQC titration of C-SH2; type: binding, Human; conditions: 1H,15N-HSQC with increasing peptide; protein 200 μM, 298 K
Procedure, shortened: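 Uniformly 15N-labelled SHP2 C-SH2 is expressed in Tuner (DE3) E. coli in minimal medium with 15NH4Cl. Protein at 200 µM is titrated with increasing stoichiometric ratios of N-acetylated, C-amidated phosphopeptide. CSPs combine 1H and 0.15-weighted 15N shift differences.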

Molecule	Kd [1] [µM]	binding to N-SH2 by NMR spectra [2]	binding to C-SH2 by NMR spectra [3]
CC[C@H](C)[C@H](NC(=O)[C@H](CC(N)=O)NC(=O)[C@@H](NC(=O)[C@H](Cc1ccc(OP(=O)(O)O)cc1)NC(=O)[C@H](CCC(=O)O)NC(=O)[C@H](Cc1c[nH]cn1)NC(=O)CNC(=O)[C@H](CCCCN)NC(=O)[C@H](CCCNC(=N)N)NC(=O)[C@H](CCCCN)NC(C)=O)[C@@H](C)O)C(=O)N[C@@H](CCCCN)C(=O)N[C@@H](Cc1ccc(O)cc1)C(=O)N[C@@H](CO)C(N)=O [SHP2-pY542] (Ac-KRKGHE[pY]TNIKYS-NH2)	28	neither SHP2-pY542 nor SHP2-pY580 bind significantly	
EDSARVpYENVGLE [SHP2-pY580]		neither SHP2-pY542 nor SHP2-pY580 bind significantly	no binding

Reference: PMC8113834 (Computational and Structural Biotechnology Journal, 2021)
